From PubChem BioAssay AID588478 (ICCB-Longwood Screening Facility, Harvard Medical School, 2011)
The campaign covered roughly 330,000 compounds. About 1,100 (0.33%) were called active. This excerpt belongs to a sample that is enriched for actives. Unmarked numbers belong to inactive results.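 Rule for the calls: active = mean inhibition over replicate wells above about 20% (limit read from the data); inactive = the rest.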

Each molecule was assayed against Ubiquitin carboxyl-terminal hydrolase isozyme L5 (Homo sapiens) (UniProt Q9Y5K5) (assay: inhibitors of human UCH37 deubiquitinase, primary screen, biochemical, Ub-AMC cleavage, fluorescence (AID 588478;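 note: 0% = compound-free wells with enzyme and 100% = wells lacking proteasome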)). Details: purified proteasome/UCH37, Ub-AMC cleavage fluorescence; active compounds read high; concentration not given here.
Sequence of Ubiquitin carboxyl-terminal hydrolase isozyme L5 (Homo sapiens) (Q9Y5K5 whole entry, looked up): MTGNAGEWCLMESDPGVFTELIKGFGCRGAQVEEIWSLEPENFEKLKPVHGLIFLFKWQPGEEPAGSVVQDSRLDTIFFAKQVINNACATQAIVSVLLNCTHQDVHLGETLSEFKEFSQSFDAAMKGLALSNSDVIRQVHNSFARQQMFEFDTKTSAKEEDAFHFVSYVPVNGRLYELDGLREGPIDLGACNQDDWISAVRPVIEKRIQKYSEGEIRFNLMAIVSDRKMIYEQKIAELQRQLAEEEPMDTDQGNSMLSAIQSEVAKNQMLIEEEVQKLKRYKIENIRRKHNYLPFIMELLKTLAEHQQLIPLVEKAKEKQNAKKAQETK
Procedure, shortened: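 System: Proteasome-associated human UCH37 deubiquitinase; Input: 0.15 nM proteasome in added enzyme buffer; Also added: Ub-AMC substrate from 1 µM stock; Incubation: 30 min compound-proteasome preincubation then 25 min substrate reaction, room temperature; Detection: fluorescence, ex 355 nm, em 460 nm; Read-out: % inhibition of Ub-AMC cleavage fluorescence; Benchmarks: no-proteasome and no-compound wells.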
With CCCCCCCCCCCCn1ccc(=N)cc1 the inhibition was 29.5% (active).
COc1cc(C(=O)NC2CCN(Cc3ccccc3)CC2)cc(Cl)c1OC(C)C was tested, and the inhibition was 4.45%.
In the case of Nc1nonc1C(=O)NN=Cc1ccc([N+](=O)[O-])o1, the inhibition is reported as 13.2%.
With COc1cccc(N2C(=O)NC(=O)/C(=C\c3ccc([N+](=O)[O-])s3)C2=O)c1 the inhibition was 11.5%.
COc1ccc(C=NN=C(N)N[N+](=O)[O-])c(OC)c1 was tested, and the inhibition was 18.6%.
Brc1ccc2[nH]cc(C=NN3CCCCC3)c2c1 was tested, and the inhibition was 1.15%.
CC12CCC3C(CCC4CC(=NO)CCC43C)C1CCC2O (stereo not given) showed an inhibition of 2.36%.
Work on CN1CCN(N=Cc2c[nH]c3ccccc23)CC1 yielded an inhibition of 3.94%.
For COC(=O)[C@H](Cc1ccccc1)NC(=O)Nc1ccc(S(N)(=O)=O)cc1, the inhibition was 2.98%.
O=C1NC(=O)N(c2ccccc2)C(=O)/C1=C/c1ccc([N+](=O)[O-])s1 was tested, and the inhibition was 5.15%.
With CCC(C)n1c(O)c(/C=N/Nc2nc3c(c(=O)n(C)c(=O)n3C)n2C)c(=O)[nH]c1=S (stereo not given) the inhibition was 21.4% (active).
In the case of CC1=CC(=Cc2sc3ccccc3[n+]2C)C=C(C)O1, the inhibition is reported as 20.3% (active).
COc1cccc(C(=O)N2C[C@H]3C[C@@H](C2)c2cccc(=O)n2C3)c1 gave an inhibition of 2.34%.
C#C[C@]1(O)CCC2C3CCC4=CC(=NOCC(=O)NC(C)C(=O)NC(CCSC)C(=O)O)CC[C@]4(C)C3CC[C@@]21C (stereo not given in full) was tested, and the inhibition was -1.31%.
COc1ccc(N2C(=O)/C(=C/c3ccco3)C(=O)NC2=S)cc1 was tested, and the inhibition was 31.7% (active).
In the case of CNC(=O)Nc1ccc(C(=O)NN=CC23CC[C@@H](O)CC2(O)CC[C@@H]2[C@@H]3CCC3(C)C(C4=CC(=O)OC4)CCC23O)cc1 (stereo not given in full), the inhibition is reported as 3.8%.
Work on Cc1ccccc1/C=C\c1nc(O)c([N+](=O)[O-])c(=O)[nH]1 yielded an inhibition of 11.3%.
Work on C=CCN1CC[C@]23c4c5ccc(O)c4O[C@H]2C(=NNC(=O)c2ccccc2)CC[C@@]3(O)[C@H]1C5 yielded an inhibition of 4.43%.
With O=C(CN1CCN(S(=O)(=O)c2cccc(Cl)c2)CC1)N1CCCCC1 the inhibition was 5.51%.
Oc1ccc(C=NNP(=S)(c2ccccc2)c2ccccc2)cc1O showed an inhibition of 2.56%.
